Measured values published in ChEMBL document CHEMBL4041471, “neo-Clerodane Diterpenoids and Other Constituents of Salvia filipes” (J Nat Prod, 2016).
Activity calls are given as the source filed them.

What was measured:
Format in all cases: functional, cell-based
U-251 = test: Cytotoxicity against human U251 cells at 20 to 25 uM measured after 48 hrs by SRB assay
Method in brief: (§1)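 SRB screen in human cancer lines (U-251 glioblastoma, PC-3 prostate, K562 leukemia, HCT-15 colorectal, MCF-7 breast, SKLU-1 lung). 5000−7500 cells per well were preincubated 24 h at 37 °C, 5% CO2, then exposed to compound (20.0 or 25.0 μM) for 48 h. Cells were fixed and stained with sulforhodamine B, and absorbance was read at 515 nm.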

MCF7 = test: Cytotoxicity against human MCF7 cells at 20 to 25 uM measured after 48 hrs by SRB assay; method in brief: as §1
K562 = test: Cytotoxicity against human K562 cells at 20 to 25 uM measured after 48 hrs by SRB assay; method in brief: as §1
HCT-15 = test: Cytotoxicity against human HCT15 cells at 20 to 25 uM measured after 48 hrs by SRB assay; method in brief: as §1
PC-3 = test: Cytotoxicity against human PC3 cells at 20 to 25 uM measured after 48 hrs by SRB assay; method in brief: as §1
SK-LU-1 = test: Cytotoxicity against human SKLU1 cells at 20 to 25 uM measured after 48 hrs by SRB assay; method in brief: as §1

Measured: Activity

C[C@@H]1[C@H]2C[C@@]34COC(=O)[C@H]3CC=C[C@H]4[C@@]13C[C@H](C1=CC(O)OC1=O)O[C@H]3O2 (stereo not given in full)
inactive: U-251 | MCF7 | K562 | HCT-15 | PC-3 | SK-LU-1

C[C@@H]1[C@H]2C[C@@]34COC(=O)[C@@H]3CC=C[C@H]4[C@@]13C[C@H](C1=CC(=O)OC1O)O[C@H]3O2 (stereo not given in full)
inactive: U-251 | MCF7 | K562 | HCT-15 | PC-3 | SK-LU-1

C[C@@H]1[C@H]2C[C@@]34COC(=O)[C@@H]3CC=C[C@H]4[C@@]13C[C@H](c1ccoc1)O[C@H]3O2
inactive: U-251 | MCF7 | K562 | HCT-15 | PC-3 | SK-LU-1

COC1C=C([C@H]2C[C@]34[C@@H](O2)O[C@H](C[C@@]25COC(=O)[C@@H]2CC=C[C@H]53)[C@H]4C)C(=O)O1 (mixture of isomers)
inactive: U-251 | MCF7 | K562 | HCT-15 | PC-3 | SK-LU-1

C[C@@H]1[C@H]2C[C@@]34COC(=O)[C@H]3CC=C[C@H]4[C@@]13C[C@H](c1ccoc1)O[C@H]3O2
inactive: U-251 | MCF7 | K562 | HCT-15 | PC-3 | SK-LU-1

C[C@@H]1[C@H]2C[C@@]34COC(=O)[C@@H]3CC=C[C@H]4[C@@]13C[C@H](C1=CC(O)OC1=O)O[C@H]3O2 (stereo not given in full)
inactive: U-251 | MCF7 | K562 | HCT-15 | PC-3 | SK-LU-1

COc1ccc(-c2cc(=O)c3c(O)c(OC)c(OC)cc3o2)cc1O
inactive: U-251 | MCF7 | K562 | HCT-15 | PC-3 | SK-LU-1

C[C@@H]1[C@H]2C[C@@]34COC(=O)[C@H]3CC=C[C@H]4[C@@]13C[C@H](C1=CC(=O)OC1O)O[C@H]3O2 (stereo not given in full)
inactive: U-251 | MCF7 | K562 | HCT-15 | PC-3 | SK-LU-1

C[C@@]12C[C@@]3(c4ccoc4)O[C@@]14CCC=C1C(=O)OC[C@]14CC[C@]2(C)O3
inactive: U-251 | MCF7 | K562 | HCT-15 | PC-3 | SK-LU-1

C[C@@H]1[C@@H](C)O[C@@H]2O[C@@H](c3ccoc3)C[C@@]21c1cccc2c1COC2=O
inactive: U-251 | MCF7 | K562 | HCT-15 | PC-3 | SK-LU-1
